A short description of this data set: Toxicity liver stage against HepG2, at 10uM. In kind it is cell-based. Also noted: test concentration 10 uM, cell line HepG2-A16-CD81EGFP. The note with it: human, HepG2-A16-CD81EGFP cells; read-out: INHIBITION
An outline of the steps: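 Uninfected HepG2-A16-CD81EGFP cells, 3 × 10^3 per well, 1536-well, plated on prespotted compound at 10 μM final, parasite-free screening media added to match infected plates; puromycin 10 μM positive, DMSO 0.5% negative; run in parallel with 48 h PbLuc assay at 37 °C, 5% CO2; viability by CellTiter-Glo luminescence, normalized to controls.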
For the compound `Cc1nnc(CSc2n[nH]c(-c3ccccn3)n2)o1`, the cytotoxicity at 10 µM amounted to 5.81%. For `O=C(c1cscn1)N1C[C@H]2CCCC(OCc3cccnc3)[C@H]2C1` (stereo partly specified), the cytotoxicity at 10 µM is -6.61%. As to `O=S(=O)(NCCCN1CCCC1)c1cc(F)cc(F)c1`, the cytotoxicity at 10 µM came out at 8.84%. To `CC(C)(C)c1n[nH]c(C2CN(CCNC3CCCCC3)CCO2)n1` (stereo unspecified) belongs 6.86%; to `Cc1ccnc(C2CCCN2C(=O)c2cnccn2)n1` (stereo unspecified), -14.1%; to `Cc1cnn(CCCNC(=O)C2CCCCN2Cc2ccncc2)c1` (stereo unspecified), -7.85%. The result for `c1cc(CN2CCC[C@@H](Cn3nnc(-c4cnccn4)n3)C2)ccn1` reads -0.45%. Regarding `CCCSCC(=O)NCc1cccc(CN(C)CC)c1`, the cytotoxicity at 10 µM is -0.823%. On to `O=C(c1ccno1)N1C[C@@H](F)[C@@H](OCc2nc3ccccc3o2)C1`, for which the cytotoxicity at 10 µM turned out to be 7.61%. To `Cc1c(Cl)cccc1S(=O)(=O)N1C[C@H]2CC[C@@H](C1)N(C)C2=O` belongs 3.42%; to `CNc1cc(C2CCCN2Cc2ccccc2C(=O)O)ccn1` (stereo unspecified), -5.28%. Turning to `CCS(=O)(=O)NC[C@]12COC[C@H]1CN(CCc1ccccc1)C2`, the cytotoxicity at 10 µM was determined as 6.07%. To `Cc1nn(CC(=O)N2CCN(c3ncccn3)CC2)c(C)c1Cl` belongs 0.215%. The result for `CC(C)c1nc2c(n1C)CCN(CC(=O)Nc1nccs1)C2` reads 1.88%. To `CC(C)NC(=O)NC(C)c1nc(-c2ccccc2)cs1` (stereo unspecified) belongs -11.1%. As for `CNC(=O)CS(=O)(=O)C1CCN(S(=O)(=O)C2CC2)CC1`, the cytotoxicity at 10 µM was -16.7%.

Regarding `COc1ccccc1OC1(C(=O)O)CCN(c2nc(C)cnc2C)CC1`, the cytotoxicity at 10 µM is -13.6%. For the compound `Cc1cccc(CN2CCc3ncnc(N4CCCC4)c3CC2)n1`, the cytotoxicity at 10 µM was -145%. As to `CCc1c(C)nc2n(c1=O)CC(C(=O)NCc1cccs1)CS2` (stereo unspecified), the cytotoxicity at 10 µM came out at 15.2%. To `COCC1c2c(cnn2C)CCN1Cc1ccc(C)o1` (stereo unspecified) belongs -5.73%; to `CN(C)CCN1CC2(CCN(C(=O)c3cnccn3)CC2)OC1=O`, 9%.

As to `COc1ccc(C[C@H]2CN(C3CCOCC3)CC[C@@H]2OCC2CC2)cc1`, the cytotoxicity at 10 µM was determined as 2.38%. The result for `Cc1nn(C)c(C)c1CCn1cncc1-c1ccc2c(c1)CC(C)N2C` (stereo unspecified) reads -0.168%; that for `Cc1cc2c(N3CCC(N(C)CCc4cnn(C)c4)CC3)ncnc2s1`, 1.38%. The result for `CC(C)N1CCC2(CC1)CC(=O)N(Cc1cc(F)cc(F)c1)C2` reads 9.03%. Turning to `COCCN1C(=O)[C@@H]2CC[C@H]1CN(c1nccc(C3CCCC3)n1)C2`, the cytotoxicity at 10 µM was 7.67%. To `Cc1nnc(NCc2ccc(N3CCC(CO)CC3)cc2)c(C#N)c1C` belongs -2.83%; to `Cc1ccc(CNCCN2CCOCC2)o1`, -2.62%.

For `Cn1cc(C(=O)N2CC[C@@H]3[C@@H]2CCN3Cc2cccnc2)cn1`, the cytotoxicity at 10 µM stood at 3.06%.

As for `c1ccc(CN2CCc3ncnc(C4CCOC4)c3CC2)nc1` (stereo unspecified), the cytotoxicity at 10 µM was determined as 8.88%. The result for `Cn1cnc2c1CCN(Cc1nc(COc3ccc(F)cc3)no1)C2` reads -7.22%.

Turning to `Cn1ccnc1CN1CCCN(C(=O)c2ccc3[nH]cnc3c2)CC1`, the cytotoxicity at 10 µM was -0.565%. To `Cc1cc(CNC(=O)C2CCCCN2C(=O)OC(C)(C)C)no1` (stereo unspecified) belongs 4.91%; to `c1ccc(OCCCNCCn2cccn2)cc1`, -5.46%. `CC(O)CN1CCC(CNCc2ccc(C#N)cc2)CC1` (stereo unspecified): the cytotoxicity at 10 µM came to 8.83%. The result for `Cc1cccc(C)c1OCC(O)CNCc1c(C)nn(C)c1N(C)C` (stereo unspecified) reads -1.47%; that for `CN(Cc1ccc(F)cc1)Cc1cc2c(cc1Br)OCCO2`, -138%.

Consider `CCCC(=O)NCCc1cc(NC)nc(-c2ccccn2)n1`, for which the cytotoxicity at 10 µM turned out to be 1.12%. The result for `CSc1ccc(CNC(c2ccccc2F)c2nccn2C)cc1` (stereo unspecified) reads 1.75%.

Consider `OCCN1CCN(Cc2coc(-c3cccc(Cl)c3)n2)CC1`, for which the cytotoxicity at 10 µM is -21.6%. For `COc1ccc(NC(=O)c2cnc(C3CCN(C(C)=O)C3)nc2C)cc1` (stereo unspecified), the cytotoxicity at 10 µM was -2.6%. Turning to `Cc1cnn(CC2CCCCN2C(=O)c2ccccc2-n2cccn2)c1` (stereo unspecified), the cytotoxicity at 10 µM was -8.4%.

Regarding `O=C(NC1CCOCC1)C1CC(=O)N(Cc2ccccn2)C1` (stereo unspecified), the cytotoxicity at 10 µM was -0.0985%. As for `Cc1ccccc1-c1cc(NC(=O)NC2CCC(O)CC2)n(CCO)n1` (stereo unspecified), the cytotoxicity at 10 µM turned out to be 1.09%.

As to `COc1ncc(NCc2cccc(C#N)c2)cc1C(N)=O`, the cytotoxicity at 10 µM was 5.85%.

As to `CN(C)c1ncc(CNS(=O)(=O)c2cccc3ccccc23)n1C`, the cytotoxicity at 10 µM was determined as 8.32%. The result for `C[C@H]1CN(c2ccccn2)C[C@@]12CCN(Cc1cccnc1)C2=O` reads -1.16%; that for `Clc1ccc(C2(NCc3noc(C4CC4)n3)CCCC2)cc1`, 13.3%.

For `CC1CCN(c2cc(-n3cnc(C(=O)N4CCSCC4)c3)ncn2)CC1`, the cytotoxicity at 10 µM worked out at 0.668%. To `Cc1cc(C)n(C2CN(CCC(N)=O)C2)n1` belongs -5.04%; to `Cn1cc([C@@H]2CN(S(C)(=O)=O)C[C@H]2N)c2ccncc21`, 2.61%; to `CC(=O)Nc1cc(Br)cnc1OCC(F)(F)F`, 5.69%. To `O=C([C@@H]1CCO[C@@H]2CCN(Cc3ccco3)C[C@H]21)N1CCCCO1` belongs 9.76%; to `CCC(=O)N1CCN(c2cc(-n3cnc(C)c3C)nc(C)n2)CC1`, -4.56%; to `Cc1ccc(C(=O)N2CCC3(CCCN(c4ncc(F)cn4)C3)C2)cn1` (stereo unspecified), -106%. The result for `Cc1cccnc1CN(C)C(C(=O)O)c1ccc(-n2cccn2)cc1` (stereo unspecified) reads -4.86%; that for `CC(C)n1cc(C(=O)NC2CCS(=O)(=O)C2)c2ccccc2c1=O` (stereo unspecified), 1.85%; that for `C[C@H]1C(=O)NC[C@H]2CN(CCc3ccccc3)C[C@H]21`, 2.64%. In the case of `CC(C)Nc1cc(N2CCN(Cc3ccccc3)C(CCO)C2)ncn1` (stereo unspecified), the cytotoxicity at 10 µM came out at 7.9%. Turning to `Cc1c(Cl)c(C(=O)N2CC(c3cccnc3)C2)nn1C`, the cytotoxicity at 10 µM was -5.23%.

Turning to `FC(F)(F)c1nc(NC2CCCC2)c2ccccc2n1`, the cytotoxicity at 10 µM came out at 15.8%. To `COCCCNC(=O)N1CCN(C(=O)c2nsc3ccccc23)CC1` belongs 12%; to `Cc1noc(CN(C)C2CCCN(Cc3noc(C4CC4)n3)C2)n1` (stereo unspecified), -2.19%; to `Cc1nc(CN(C)Cc2csc(-c3cccs3)n2)co1`, -6.06%.

On to `O=C1CCCCN1CCCC(=O)N1CCC2(CC1)[C@H](O)C[C@@H]2O`, for which the cytotoxicity at 10 µM came to 1.12%. Regarding `CC(=O)N1CCN(C(=O)CCn2c(C)nc3ccccc3c2=O)CC1`, the cytotoxicity at 10 µM was -4.81%. Take `CC(C)O[C@H]1CN(C(=O)CCN2CCCCO2)C[C@@H]1O`: the cytotoxicity at 10 µM is -7.12%.

For the compound `CC1CCN(C(=O)[C@@H]2CC[C@@H]3[C@@H](CCN3c3ncc(F)cn3)O2)CC1`, the cytotoxicity at 10 µM is -0.359%.

With `CCc1c(C)nc2cc(C3CCN(Cc4ccc(F)cc4)C3)nn2c1O` (stereo unspecified), the cytotoxicity at 10 µM is -18.6%.

As for `Cc1cc(C)n(CC2CN(CCOc3cccc(C#N)c3)CCO2)n1` (stereo unspecified), the cytotoxicity at 10 µM is -10.9%. In the case of `COc1c(C)cnc(CSc2nnc(N)s2)c1C`, the cytotoxicity at 10 µM turned out to be 10.1%. To `Cc1nc(Cn2c3c(ccc2=O)CC(NC(N)=O)CC3)cs1` (stereo unspecified) belongs 9.79%; to `Cc1c[nH]nc1C1CCCN(C(=O)Cn2cccn2)C1` (stereo unspecified), -14.5%.

For the compound `Cc1ccc(OC(C)CNC(=O)c2c[nH]nn2)cc1` (stereo unspecified), the cytotoxicity at 10 µM was -0.0422%. The result for `O=C(Cc1ccsc1)N1CCC(c2noc(-c3ccncc3)n2)CC1` reads -22.1%; that for `O=C(NCC(F)(F)F)c1coc(COc2cccc(F)c2)n1`, -148%; that for `O=C(c1cccnc1-n1cncn1)N1CCN(c2ccccc2)CC1`, 4.06%. As to `Cc1nc(C(C)Nc2ncnc3c2CCNCC3)c(C)s1` (stereo unspecified), the cytotoxicity at 10 µM was -6.64%.

In the case of `O=C(C1CCOCC1)N1CCN2C(=O)N(Cc3ccc(F)cc3)C[C@H]2C1`, the cytotoxicity at 10 µM is -1.34%.

As to `O=C(CN1C(=O)CCC1=O)NCCc1nc(C2CC2)cc(C(F)(F)F)n1`, the cytotoxicity at 10 µM was -2.02%.

Take `Cc1cn2c(n1)CCC(NC(=O)CCOc1cccc(F)c1)C2` (stereo unspecified): the cytotoxicity at 10 µM is -3.42%. `Cn1cc(C(=O)NCCc2ccc(OC3CCCC3)cc2)ccc1=O`: the cytotoxicity at 10 µM is -2.51%.

As to `CCc1sc(-c2nnc(CNCCn3cc(C)cn3)o2)cc1C`, the cytotoxicity at 10 µM was -8.75%. The result for `CCc1cnc(N)nc1NCc1ccc(OC)c(OC)c1` reads 3.48%; that for `CC(C)CC(=O)N1CCN(c2cc(N(C)C)cnn2)CC1`, 4.17%. To `CCc1cc(=O)[nH]c(-n2nc(C3CC3)cc2NC(=O)C2CC2)n1` belongs 26.5%; to `CNc1ncccc1CN1CCN(C)CC(C(N)=O)C1` (stereo unspecified), 0.106%.

`CC(Cn1ccnc1)NS(=O)(=O)c1ccc(F)c(Cl)c1` (stereo unspecified): the cytotoxicity at 10 µM was determined as 9.25%. The result for `O=S(=O)(NC1CCC12CCN(CC1CC1)CC2)c1ccccc1` (stereo unspecified) reads -7.82%; that for `COc1ccc(C2CC(=O)Nc3c2nc2n3CCCC2)cc1OC` (stereo unspecified), -8.41%. To `Cc1ccc2[nH]c(CO[C@H]3CN(c4ccc(C#N)cn4)C[C@H]3F)nc2c1` belongs -1.6%.

`CNCC(=O)Nc1cccc(-c2cnc(NCCS(C)(=O)=O)nc2)c1`: the cytotoxicity at 10 µM is -1.31%. Turning to `COc1cc(NC(=O)NCc2nccn2C)ccc1Br`, the cytotoxicity at 10 µM was -9.11%. The result for `Cn1cccc1CN1CCC2(CC1)CN(c1ccccc1)C(=O)CO2` reads -130%; that for `Cc1cnc(CN2CCCC(c3cc(C)[nH]n3)C2)cn1` (stereo unspecified), 0.802%; that for `O=C(CC1CCCC1)N1C[C@@H]2CN(Cc3ccoc3)CCO[C@@H]2C1`, -79.3%.

Values taken from ChEMBL document CHEMBL4513216, “Probing the Open Global Health Chemical Diversity Library for Multistage-Active Starting Points for Next-Generation Antimalarials” (ACS Infect Dis, 2020).
